# The list is not random: actives were taken first. Their share in the collection is about 4.6%.
# TAAR1 ag: agonists of human TAAR1. Q96RJ0. CHO RD-HGA16 TAAR1, Fluo-8 calcium fluorescence; vehicle wells 0%, saturating PEA agonist 100%. activation, % at 3 µM. 0.99% of 360,000 active. AID 624467;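 active = activation above the mean activation of all test compounds in the run plus 3 SD, cut at about 38% in these data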
#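 test system = CHO RD-HGA16 cells carrying human TAAR1 plus Gα16 | schedule = 17-24 h seeding, 75 min 37 °C dye, 30 min RT | compound dosing = 3 µM single concentration | control set = DMSO and PEA EC100 | replicates = n 1 | signal = Fluo-8 fluorescence, 5 s baseline then 140 s kinetic read | measure = percent activation vs PEA EC100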
# GPR7 antag: blocks human GPR7 receptor signaling. 1.1% of 290,000 active. GPR7-expressing cells, fluorescence antagonist assay. inhibition, % at 4.4 µM. AID 1861; in the data active = inhibition above about 16%, passing the limit was not always enough;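 note: cells stimulated with the agonist NPW; 0% = agonist with vehicle and 100% = vehicle without agonist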
# Target sequence (P48145 whole entry, looked up): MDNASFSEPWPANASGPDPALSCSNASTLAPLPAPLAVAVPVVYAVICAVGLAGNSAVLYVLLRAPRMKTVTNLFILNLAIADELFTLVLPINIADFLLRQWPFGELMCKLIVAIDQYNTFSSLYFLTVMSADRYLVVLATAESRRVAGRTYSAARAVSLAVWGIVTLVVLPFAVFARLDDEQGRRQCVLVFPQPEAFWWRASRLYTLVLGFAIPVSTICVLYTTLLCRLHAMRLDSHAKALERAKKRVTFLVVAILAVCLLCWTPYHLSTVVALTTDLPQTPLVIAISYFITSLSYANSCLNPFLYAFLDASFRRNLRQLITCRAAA
# OX1R antag-1: antagonists of human orexin 1 receptor (OX1R) | O43613 | OX1R-expressing cells, FRET antagonist read-out | inhibition, % at 6.6 µM | 1.8% of 330,000 active | AID 485270; in the data active = inhibition mostly above about 38%, no sharp cut-off; inactive = mostly below about 40%;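 note: 0% = agonist challenge alone and 100% = reference antagonist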
# CHO parental Ca: signal in parental CHO cells, OX1R antagonist counter-screen; parental CHO-K1, ATP-induced calcium, Fluo-8 fluorescence; inhibition, % at 5.6 µM; 0.63% of 330,000 active;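 active = inhibition above that plate's mean sample inhibition plus 3 SD, cut at about 26% in these data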;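 note: 0% = ATP-challenged DMSO wells and 100% = DMSO wells without ATP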
#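 Material: Parental CHO cells | Reagent: ATP | Compound dosing: Single nominal dose of 5.6 µM per compound | Detection: Intracellular calcium via Fluo-8 no-wash fluorescent dye | Read-out: % inhibition of ATP-induced calcium mobilization | Benchmarks: Low control ATP plus DMSO, high control DMSO only | Replicates: Singlicate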
# TAAR1 antagonist: antagonists of human TAAR1 | CHO RD-HGA16 TAAR1, Fluo-8 calcium fluorescence, antagonist | inhibition, % at 3 µM | 1.5% of 360,000 active | AID 624466;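 active = inhibition above a per-plate cutoff, the mean inhibition of test compounds on that plate plus 3 SD, cut at about 49% in these data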;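 note: 0% = DMSO plus EC80 beta-PEA response and 100% = DMSO alone without agonist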
#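 Assay system: CHO-derived RD-HGA16 cells stably expressing human TAAR1 plus Gα16. Timing: 140 s kinetic read after compound, 140 s after agonist. Technique: kinetic Fluo-8 calcium fluorescence measurement. Measure: % inhibition of agonist calcium response.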
# OX1R antag-2: antagonists of human orexin 1 receptor; CHO/OX1R cells, Fluo-8 calcium fluorescence, orexin A; AID 434989; 0.43% of 330,000 active; inhibition, % at 5 µM; O43613;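 active = inhibition above its plate's threshold, mean inhibition of all tested compounds on the plate plus 3 SD, cut at about 37% in these data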;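 note: 0% = orexin A challenge wells and 100% = SB-334867-A antagonist wells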
# TAAR1 ag conf: confirmation of human TAAR1 agonists | shares compounds with TAAR1 ag | CHO RD-HGA16 TAAR1, Fluo-8 calcium fluorescence; scaled: DMSO 0%, maximal phenethylamine 100% | activation, % at 3 µM | 82% of 2,400 active | AID 651783;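 active = activation above a cutoff set at the run's mean compound activation plus 3 SD, cut at about 39% in these data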
# Ga16 ag counter: counter-screen for TAAR1 agonists: nonselective agonists in parental cells. shares compounds with TAAR1 ag. CHO-Ga16 parental, Fluo-8 calcium fluorescence; normalized to maximal ATP response, DMSO zero. activation, % at 3 µM. 50% of 2,400 active. AID 651787;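 active = activation above the run cutoff, the mean activation over all tested wells plus 3 SD, cut at about 12% in these data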;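 note: 0% = DMSO wells and 100% = maximal ATP response on the peak over basal ratio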
# TAAR1 desensitize: human TAAR1 agonist that also desensitizes the receptor; shares compounds with TAAR1 ag; CHO RD-HGA16 hTAAR1, Fluo-8 calcium, beta-PEA response inhibition; inhibition, % at 3 µM; 46% of 2,400 active;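 active = inhibition above the run cutoff, the mean inhibition of all test compounds plus 3 SD, cut at about 49% in these data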;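 note: beta-PEA stimulus applied at its EC80; loss of beta-PEA calcium signal after compound pretreatment read as receptor desensitization; 0% = DMSO with beta-PEA at EC80 and 100% = DMSO alone without agonist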
# Ga16 nonsel ant: nonselective Ga16 antagonism, counter-screen. CHO-Ga16 ATP-induced calcium, Fluo-8 fluorescence. inhibition, % at 3 µM. shares compounds with TAAR1 ag. 39% of 2,400 active;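 active = inhibition above the plate's mean compound inhibition plus 3 SD, computed per plate, cut at about 22% in these data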;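 note: 0% = EC80 ATP with DMSO and 100% = DMSO wells without ATP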
# An asterisk follows results filed as active; / = no result given.
SMILES,TAAR1 ag,GPR7 antag,OX1R antag-1,CHO parental Ca,TAAR1 antagonist,OX1R antag-2,TAAR1 ag conf,Ga16 ag counter,TAAR1 desensitize,Ga16 nonsel ant
O=C(COC(=O)/C=C/c1ccc(Cl)cc1)Nc1ccccc1,62*,-6,9,8,44,-6,15,2,6,6
CC(=O)N1CCN(c2ccc(S(=O)(=O)NCCN(C(C)C)C(C)C)cc2[N+](=O)[O-])CC1,4,-6,44,-5,-27,3,/,/,/,/
Cc1ccc(NC(=O)COc2cccc3ccc(C)nc23)c(Br)c1,87*,-5,20,-6,89*,-87,3,5,28,22*
CN(Cc1ccc(Cl)cc1Cl)C(=O)C1CSC2(C)CCC(=O)N12 (configuration not stated),2,/,/,/,-10,/,/,/,/,/
CC(=O)c1c(C)[nH]c(C(=O)CN2C(=O)NC(C)(c3ccc(C)cc3)C2=O)c1C (configuration not stated),85*,20*,1,-7,42,-16,113*,56*,60*,36*
Cc1ccccc1C(=O)N[C@H](C(=O)N1CCC[C@H]1C(=O)NCCc1ccccc1Cl)C(C)C,57*,/,/,/,71*,/,91*,-1,95*,10
COc1ccc(-c2cc(C(=O)Nc3ccccc3SC)no2)cc1OC,2,-16,11,-14,1,-13,/,/,/,/
Nc1c(-c2n[nH]c(=S)n2-c2ccc(Cl)cc2Cl)cnn1-c1ccccc1,97*,-5,-7,-4,16,-12,73*,44*,36,28*
CCOc1cc2c(C#N)c(N3CCNCC3)nc(N)c2c(N)n1,61*,-6,20,-14,54*,-24,83*,3,81*,12
CCCCOCC1CN(CCCC)S(=O)(=O)c2c(Oc3ccc(C)cc3)cccc2O1 (configuration not stated),4,/,/,/,-28,/,/,/,/,/
O=C(CSc1nc2ncc(Br)cc2[nH]1)c1ccc([N+](=O)[O-])cc1,0,-8,10,9,-2,4,/,/,/,/
CCCCCCCCN1C(=O)[C@H](CC(=O)NCCc2ccccc2OC)C[C@@]2(C(=O)OCC)CCC=C12,59*,/,/,/,19,/,80*,-1,48,2
C[C@H]1[C@H](c2ccccc2)Oc2cccc(NCCc3ccccc3)c2S(=O)(=O)N1Cc1ccc(F)cc1,79*,/,/,/,2,/,70*,2,18,10
CCOC(=O)c1ccc(NC(=O)N2CCc3ccccc3C2)cc1,63*,-6,30,-2,9,-8,48*,12*,49*,24*
Cc1ccccc1C(=O)N1CCC[C@@H]1C(=O)N1CCC[C@H]1C(=O)NCc1ccccc1,0,/,/,/,-10,/,/,/,/,/
CC(C)(C)NC(=O)C1c2ccccc2OCC(=O)N1CC(F)(F)F (configuration not stated),3,/,/,/,-15,/,/,/,/,/
COc1ccc(CN2C(=O)C(C)Nc3ncnc(N4CCc5ccccc5C4)c32)cc1 (configuration not stated),53*,/,/,/,16,/,44*,1,-3,16
Nc1nonc1-n1nnc(C(=O)N/N=C/c2ccccc2Cl)c1-c1ccccc1,8,-13,29,4,3,-20,/,/,/,/
Cc1cc(Nc2ccccc2)nc(NCc2ccccc2)n1,56*,37*,32,15,31,-2,76*,36*,53*,37*
CCCNC(=O)c1cc(C2CCCN(C(=O)C3CC3)C2)on1 (configuration not stated),0,/,/,/,-7,/,/,/,/,/
CCOCCCn1c(=S)[nH]c2cc(C(=O)NCCc3ccccc3)ccc2c1=O,44*,-13,17,-10,-9,-24,50*,7,21,10
CCOC(=O)C1(CC2CCCCO2)CCN(Cc2cc3ccccc3[nH]2)CC1 (configuration not stated),149*,96*,9,36*,105*,53*,114*,98*,104*,95*
COC(=O)C1=C(C)N(Cc2ccccc2)C(=NCc2cc(OC)c(OC)c(OC)c2)N[C@H]1c1cccc(F)c1,/,11,25,-29,/,-34,/,/,/,/
CCN(CC(=O)NC)S(=O)(=O)c1ccc(C)cc1,8,-14,14,-7,3,-12,/,/,/,/
COc1ccccc1C(=O)N1CCN(C(=O)[C@@H](Cc2ccccc2)NC(=O)[C@H]2O[C@@H](n3ccc(N)nc3=O)[C@H](O)[C@@H]2O)CC1,0,/,/,/,4,/,/,/,/,/
Cc1cc(C)n(-c2nc(NC(C)(C)C)nc(NC(C)(C)C)n2)n1,4,-5,22,6,-4,-8,/,/,/,/
COc1ccc(-c2cc(C(=O)N3CCCCC3)c3ccccc3n2)cc1,6,/,7,-35,15,-20,/,/,/,/
